Assays:
[1] = Selectivity index, ratio of cytotoxicity towards human Akata cells to EC50 for EBV infected in human Akata cells; assay type: toxicity, cell-based; details: read-out: Selectivity Index
[2] = tested on: Human gammaherpesvirus 4; assay: Antiviral activity against EBV infected in human Akata cells by DNA hybridization assay; assay type: functional, organism-based; details: human gammaherpesvirus 4, Akata
Procedure, shortened: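 Under an NIAID agreement, testing was done at Southern Research Institute as part of a 21-virus panel. EBV activity was assessed in Akata cells by DNA hybridization, and EC50 values were derived.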

[3] = Cytotoxicity against human HOG.R5 cells infected with HIV-1 3B; assay type: cell-based
Procedure, shortened: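 Cytotoxicity was run in parallel with the anti-HIV assay, in the same GFP-reporter HOG·R5 line (HOS cells expressing CD4/CCR5). Cell-growth inhibition of the host cells was measured.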

[4] = tested on: Human immunodeficiency virus 1; assay: Antiviral activity against HIV-1 3B/H9 infected in human HOG.R5 cells transfected with HIV1 LTR-GFP assessed as inhibition of viral replication at 15.9 uM by fluorescence analysis; assay type: functional; details: Human immunodeficiency virus 1, 3B
[5] = tested on: Human immunodeficiency virus 1; assay: Antiviral activity against HIV-1 3B/H9 infected in human HOG.R5 cells transfected with HIV1 LTR-GFP assessed as inhibition of viral replication by fluorescence analysis; assay type: functional, organism-based; details: Human immunodeficiency virus 1, 3B
[6] = tested on: Human immunodeficiency virus 1; assay: Antiviral activity against HIV-1 3B/H9 infected in human HOG.R5 cells transfected with HIV1 LTR-GFP assessed as inhibition of viral replication at 10 ug/ml by fluorescence analysis; assay type: functional; details: Human immunodeficiency virus 1, 3B

Compound: O[C@]12CO[C@@H](c3ccc4c(c3)OCO4)[C@@]1(O)CO[C@@H]2c1ccc2c(c1)OCO2
- selectivity ratio [1]: 1.2
- EC50 [2]: 67 µM

Compound: COc1cc(OC)c(C(=O)/C=C/c2ccc(O)cc2)c(OC)c1
- CC50 [3]: 24.4 µM
- selectivity ratio [1]: 3.5
- inhibition at 15.9 µM [4]: 77%
- IC50 [5]: < 15.2 µM
- EC50 [2]: 15 µM

Compound: C=Cc1c(C)c2cc3nc(c4c5[nH]c(cc6nc(cc1[nH]2)C(C)=C6CC)c(C)c5C(=O)[C@@H]4C(=O)OC)[C@@H](CCC(=O)O)[C@@H]3C [PHEOPHORBIDE A]
- inhibition at 10 µg/mL [6]: 80%
